Series [1] is described as follows: Aqueous solubility at pH 7.
Series [2] addresses T1, Angiopoietin-1 receptor (Homo sapiens, UniProt Q02763). The experiment in a line: Inhibition of Tie-2 phosphorylation by cell based assay.
A short description of series [3]: (§1) Protein binding in rat plasma. It counts as ADME, cell-free. The conditions noted are these: read-out: PPB (converted).
The subject of series [4] is Rattus norvegicus. The experiment in a line: Hypotensive activity in rat assessed as VEGF-induced reduction in blood pressure at 20 mg/kg, iv. It counts as functional, organism-based. Set-up: dose 20 mg/kg. The method, boiled down:
(§2)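 Male Alderley Park rats anaesthetised with α-chloralose iv, maintained with thiopentone ip. Carotid artery cannulated for blood pressure recording by pressure transducer. Jugular vein cannulated for bolus VEGF or Ang-1 in 0.85% NaCl. Ang-1 was baculovirus/insect-cell expressed, 40–60 µg per batch, adjusted to give a 10–20 mmHg fall. Compound or vehicle given iv (25% w/v hydroxypropyl-β-cyclodextrin, Sorensen phosphate pH 5.5).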

For series [5], the system named is Rattus norvegicus. The experiment in a line: Hypotensive activity in rat assessed as reversal of angiopoietin-1-induced reduction in blood pressure at 20 mg/kg, iv. It counts as functional, organism-based. Set-up: dose 20 mg/kg. The method, boiled down:
as §2

Series [6] in a line: Volume of distribution at steady state in rat at 2 mg/kg, iv and 5 mg/kg, po. It counts as ADME, organism-based. The conditions noted are these: in vivo, read-out: Vdss.
The subject of series [7] is Plasma. The description is as §1. It counts as ADME, cell-free.
Series [8] is described as follows: Bioavailability in rat at 2 mg/kg, iv and 5 mg/kg, po. It counts as ADME, organism-based. The conditions noted are these: in vivo.
Series [9] can be described thus: Lipophilicity, log D of the compound. The conditions noted are these: octanol/water.
In series [10] the target is T1, Angiopoietin-1 receptor. The experiment in a line: Inhibition of Tie-2.
Series [11] is described as follows: Half life in rat at 5 mg/kg, po. It counts as ADME, organism-based. Set-up: dose 5 mg/kg, route oral. The conditions noted are these: in vivo.
Series [12] can be described thus: Clearance in rat at 2 mg/kg, iv and 5 mg/kg, po. It counts as ADME, organism-based. Particulars: in vivo.
A short description of series [13]: Cmax in rat at 1 mg/kg, po. It counts as ADME, organism-based. Set-up: dose 1 mg/kg, route oral. The conditions noted are these: in vivo.
The target of series [14] is Vascular endothelial growth factor receptor 2 (Homo sapiens) (UniProt P35968). Briefly: Inhibition of FLt.
In series [15] the target is Vascular endothelial growth factor receptor 1 (Homo sapiens) (UniProt P17948). The experiment in a line: Inhibition of Flt-1.
Sequence of Vascular endothelial growth factor receptor 1 (Homo sapiens) (P17948 whole entry, looked up): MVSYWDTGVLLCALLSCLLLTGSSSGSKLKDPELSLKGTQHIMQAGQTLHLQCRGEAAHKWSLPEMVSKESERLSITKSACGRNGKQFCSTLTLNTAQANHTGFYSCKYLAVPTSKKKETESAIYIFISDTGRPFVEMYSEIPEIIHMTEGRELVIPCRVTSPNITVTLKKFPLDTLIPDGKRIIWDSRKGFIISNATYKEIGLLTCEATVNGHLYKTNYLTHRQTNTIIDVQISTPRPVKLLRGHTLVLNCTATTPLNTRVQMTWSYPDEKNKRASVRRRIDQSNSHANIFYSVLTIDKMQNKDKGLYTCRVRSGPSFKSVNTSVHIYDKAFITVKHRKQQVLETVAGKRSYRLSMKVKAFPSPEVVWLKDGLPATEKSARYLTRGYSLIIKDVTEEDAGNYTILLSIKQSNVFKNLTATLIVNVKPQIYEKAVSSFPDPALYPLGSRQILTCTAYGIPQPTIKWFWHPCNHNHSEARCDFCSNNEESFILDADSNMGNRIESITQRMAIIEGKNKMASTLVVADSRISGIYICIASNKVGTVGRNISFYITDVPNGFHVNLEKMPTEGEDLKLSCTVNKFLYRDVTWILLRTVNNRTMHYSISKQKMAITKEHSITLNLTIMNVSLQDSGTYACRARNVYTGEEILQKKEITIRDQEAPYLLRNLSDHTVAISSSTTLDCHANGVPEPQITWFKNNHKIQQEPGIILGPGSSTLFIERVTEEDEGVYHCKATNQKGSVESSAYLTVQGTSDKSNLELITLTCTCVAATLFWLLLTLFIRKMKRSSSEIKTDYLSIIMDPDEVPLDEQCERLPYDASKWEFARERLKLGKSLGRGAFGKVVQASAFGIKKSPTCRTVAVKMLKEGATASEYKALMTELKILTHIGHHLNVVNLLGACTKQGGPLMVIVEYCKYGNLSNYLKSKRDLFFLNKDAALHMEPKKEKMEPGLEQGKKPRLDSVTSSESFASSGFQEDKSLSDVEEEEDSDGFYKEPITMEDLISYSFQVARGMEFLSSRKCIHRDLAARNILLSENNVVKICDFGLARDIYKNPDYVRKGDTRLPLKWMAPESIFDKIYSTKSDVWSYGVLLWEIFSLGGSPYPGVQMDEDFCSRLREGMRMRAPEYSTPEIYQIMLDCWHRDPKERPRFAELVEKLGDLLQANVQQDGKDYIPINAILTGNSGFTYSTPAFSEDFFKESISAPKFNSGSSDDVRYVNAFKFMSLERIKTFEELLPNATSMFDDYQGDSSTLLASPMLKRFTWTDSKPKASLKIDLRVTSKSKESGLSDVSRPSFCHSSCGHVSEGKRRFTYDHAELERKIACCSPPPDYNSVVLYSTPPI

SMILES strings stand for the structures. Converted amounts (≈) assume the structure as drawn. The source made the active and inactive calls. No cut-off for these calls is given here.

T1 sequence (Q02763 whole entry): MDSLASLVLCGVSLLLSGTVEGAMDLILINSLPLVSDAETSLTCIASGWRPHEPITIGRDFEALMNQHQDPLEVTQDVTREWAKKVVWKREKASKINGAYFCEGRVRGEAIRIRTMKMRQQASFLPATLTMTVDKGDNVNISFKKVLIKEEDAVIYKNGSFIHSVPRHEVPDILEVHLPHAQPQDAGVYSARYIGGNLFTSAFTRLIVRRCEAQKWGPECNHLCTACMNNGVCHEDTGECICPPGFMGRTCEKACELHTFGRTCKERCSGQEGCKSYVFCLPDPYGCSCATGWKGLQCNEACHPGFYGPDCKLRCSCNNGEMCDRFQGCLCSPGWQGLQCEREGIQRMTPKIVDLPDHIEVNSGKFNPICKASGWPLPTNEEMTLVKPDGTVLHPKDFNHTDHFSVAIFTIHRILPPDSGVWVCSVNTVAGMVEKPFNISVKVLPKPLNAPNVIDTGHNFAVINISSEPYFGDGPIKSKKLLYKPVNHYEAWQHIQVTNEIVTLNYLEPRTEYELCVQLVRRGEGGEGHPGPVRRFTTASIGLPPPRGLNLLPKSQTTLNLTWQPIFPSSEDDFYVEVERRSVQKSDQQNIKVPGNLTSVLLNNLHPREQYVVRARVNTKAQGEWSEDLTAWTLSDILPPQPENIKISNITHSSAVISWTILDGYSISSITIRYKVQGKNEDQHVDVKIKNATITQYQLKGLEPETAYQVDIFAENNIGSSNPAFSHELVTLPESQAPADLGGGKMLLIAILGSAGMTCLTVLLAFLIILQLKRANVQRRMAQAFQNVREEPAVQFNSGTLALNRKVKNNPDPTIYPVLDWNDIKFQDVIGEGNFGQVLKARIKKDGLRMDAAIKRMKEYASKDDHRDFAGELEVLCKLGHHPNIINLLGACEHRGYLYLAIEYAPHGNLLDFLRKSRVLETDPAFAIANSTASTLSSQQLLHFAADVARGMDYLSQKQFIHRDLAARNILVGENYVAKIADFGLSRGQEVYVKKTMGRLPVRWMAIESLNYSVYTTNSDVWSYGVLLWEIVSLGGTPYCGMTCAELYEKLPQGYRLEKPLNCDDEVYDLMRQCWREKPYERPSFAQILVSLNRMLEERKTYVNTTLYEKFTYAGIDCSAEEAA

A word on the solubility: it is the concentration that dissolves in the medium under given conditions. The IC50 is the concentration needed to halve the response being measured. Low readings indicate greater potency in that assay, high ones weaker potency in that assay. For `CCn1cnc(-c2ccccc2)c1-c1nc2c(N)ncnc2s1`, the solubility in series [1] amounted to 171 µM (≈ 55.1 µg/mL). The same compound displayed an IC50 in series [2] of 3000 nM.

For the compound `CC(C)Cn1cnc(-c2ccccc2)c1-c1nc2c(N)ncnc2s1`, the fraction unbound in series [3] is 0.059. Moreover, the solubility in series [1] turned out to be 70 µM (≈ 24.5 µg/mL). Further, in series [2], half-maximal inhibition (IC50) was put at 490 nM.

With `Nc1ncnc2sc(-c3c(-c4ccccc4)ncn3CC3CCCCC3)nc12`, in [3], the fraction unbound is 0.016.

With `Cn1cnc(-c2cccc(NC(=O)Nc3ccccc3)c2)c1-c1cc2c(N)ncnc2s1`, the IC50 in [2] turned out to be 1400 nM.

As for `Nc1ncnc2sc(-c3c(-c4ccccc4)ncn3Cc3ccccc3N3CCOCC3)nc12`, the fraction unbound in series [3] is 0.058. Moreover, the outcome in series [4] was inactive. Further, the IC50 in series [2] came to 440 nM. For the same compound, in [5], the outcome was Active.

`Cc1ccc(Sc2cccc(-c3ncn(C)c3-c3cc4c(N)ncnc4s3)c2)cc1` had an IC50 in series [2] of 1400 nM.

Broadly, the bioavailability is the share of a dose that reaches the circulation, judged against a reference dose that is usually intravenous. A lower bioavailability goes with poor availability. The term logD denotes lipophilicity at a set pH, counting ionised and neutral species. A higher logD goes with higher lipophilicity. The term half-life denotes how long it takes for the measured level to halve. Low readings indicate rapid decline, high ones slow decline. For `Cn1cnc(-c2ccccc2)c1-c1nc2c(N)ncnc2s1`, the Vd in series [6] is 1.2 L/kg. In series [7], this compound returned a PPB of 94.6%. Besides, the fraction unbound in series [3] was 0.052. Further, in series [8], the bioavailability was more than 100%. For the same compound, the concentration in solution in [1] (solubility) came to 160 µM (≈ 49.3 µg/mL). The compound also registered a logD in series [9] of 2.7. This compound registered a half-inhibitory concentration (IC50) in [10] of 20000 nM. Also, the half-life in series [11] was 1.6 h. The clearance in [12] worked out at 30.1 mL/min/kg.

Broadly, the Cmax is the highest concentration seen after dosing. On to `Cc1cc(NC(=O)Nc2cccc(-c3ncn(C)c3-c3cc4c(N)ncnc4s3)c2)on1`, for which the concentration in series [13] peaked (Cmax) at 9 nM. Half-maximal inhibition in series [2] (IC50) was put at 340 nM.

In series [2], `Cn1cnc(-c2cccc(NC(=O)Nc3cc(C(F)(F)F)ccc3F)c2)c1-c1cc2c(N)ncnc2s1` returned an IC50 of 70 nM.

Consider `Cn1cnc(-c2ccccc2)c1-c1cc2c(N)ncnc2s1`, for which the Vd in series [6] is 1.4 L/kg. Besides, the fraction unbound in series [3] is 0.045. In series [8], the bioavailability was more than 100%. The IC50 in series [2] worked out at 1800 nM; in [10], 34000 nM; in [14], 22000 nM; in series [15] it was 10000 nM. In [11], this compound showed a half-life of 1.8 h. The same compound had a clearance in [12] of 39 mL/min/kg.

Turning to `Nc1ncnc2sc(-c3c(-c4ccccc4)ncn3C[C@H]3CCCO3)nc12`, the fraction unbound in series [3] is 0.2. The compound also showed an IC50 in series [2] of 370 nM.

The values are drawn from ChEMBL document CHEMBL1154391, “Novel thienopyrimidine and thiazolopyrimidine kinase inhibitors with activity against Tie-2 in vitro and in vivo” (Bioorg Med Chem Lett, 2009).
